The source made the active and inactive calls. The calls are words filed in the database; no cut-off is given here.
Key:
[1] = Bioavailability in mouse; type: ADME, organism-based; details: in vivo
[2] = biological target: 5-hydroxytryptamine receptor 7 (Homo sapiens, UniProt P34969); test: Binding affinity to 5HT7 receptor (unknown origin)
hERG (KCNH2) [3] = biological target: T1, hERG (KCNH2) (Homo sapiens, UniProt Q12809); test: (§1) Inhibition of human ERG channel expressed in CHO cells at […] by patch clamp method; type: cell-based; details: CHO cells expressing human ERG channel
[4] = biological target: Alpha-2B adrenergic receptor (Homo sapiens, UniProt P18089); test: Binding affinity to adrenergic alpha-2B receptor (unknown origin)
Mus musculus = test: Antipsychotic activity in C57BL/6J mouse assessed as reduction of amphetamine-induced locomotor activity administered ip 15 mins prior to amphetamine challenge measured for 105 mins by open field test relative to vehicle-treated control; type: functional, organism-based
Homo sapiens = species on record: Homo sapiens; test: Selectivity ratio of EC50 for human 5-HT2A receptor to EC50 for human 5HT2C receptor
[5] = biological target: 5-hydroxytryptamine receptor 1A (Homo sapiens, UniProt P08908); test: Binding affinity to 5HT1A receptor (unknown origin)
[6] = biological target: 5-hydroxytryptamine receptor 2B (Homo sapiens, UniProt P41595); test: Agonist activity at human 5-HT2B receptor expressed in HEK293 cells assessed as calcium flux at 10 uM by FLIPR assay; type: functional, cell-based
How it was run: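 Flp-In-293 cells stably expressing human 5-HT2A, 5-HT2B or 5-HT2C-INI, grown in DMEM with 10% dialyzed FBS, then plated for 24 h in 1% dialyzed FBS. Cells were loaded 1 h at 37 °C with calcium dye in Hepes-buffered HBSS, pH 7.40, containing 2.5 mM probenecid. FLIPR read 10 s baseline, then 120 s after drug addition.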

[7] = biological target: Alpha-2A adrenergic receptor (Homo sapiens, UniProt P08913); test: Binding affinity to adrenergic alpha-2A receptor (unknown origin)
[8] = biological target: T2, 5-hydroxytryptamine receptor 2C (Homo sapiens, UniProt P28335); test: Agonist activity at human 5-HT2C receptor expressed in HEK293 cells assessed as calcium flux by FLIPR assay; type: functional, cell-based
T2 sequence (P28335 whole entry): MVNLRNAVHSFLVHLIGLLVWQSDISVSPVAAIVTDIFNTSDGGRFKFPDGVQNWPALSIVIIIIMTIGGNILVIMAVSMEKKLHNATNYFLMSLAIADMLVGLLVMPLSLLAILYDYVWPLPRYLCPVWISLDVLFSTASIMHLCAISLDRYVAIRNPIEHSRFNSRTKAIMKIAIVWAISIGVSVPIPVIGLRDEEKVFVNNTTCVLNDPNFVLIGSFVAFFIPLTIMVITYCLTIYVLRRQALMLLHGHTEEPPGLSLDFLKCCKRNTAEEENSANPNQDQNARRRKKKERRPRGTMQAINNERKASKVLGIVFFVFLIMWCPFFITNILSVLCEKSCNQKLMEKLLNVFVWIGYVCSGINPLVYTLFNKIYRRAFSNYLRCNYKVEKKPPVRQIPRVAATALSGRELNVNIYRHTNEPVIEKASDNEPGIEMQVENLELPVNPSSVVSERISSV

[9] = biological target: T3, 5-hydroxytryptamine receptor 2C (Homo sapiens) (UniProt P28335); test: Agonist activity at human 5-HT2C receptor expressed in HEK293 cells assessed as calcium flux by FLIPR assay relative to 5-HT; type: functional, cell-based
T3 sequence (whole entry): T2 sequence (P28335 whole entry)
How it was run: (§2)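 Flp-In-293 cells stably expressing human 5-HT2A, 5-HT2B or 5-HT2C-INI; grown 24–48 h in DMEM/10% dialyzed FBS, plated on poly-L-Lys at 12000 cells/well in 1% dialyzed FBS for 24 h. Loaded 1 h at 37 °C with calcium dye in HBSS, 20 mM Hepes pH 7.40, 2.5 mM probenecid.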

CYP2B6 = biological target: T4, CYP2B6 (Homo sapiens, UniProt P20813); test: Inhibition of human CYP2B6 using bupropion as substrate at 10 uM; type: ADME; details: probe bupropion
T4 sequence (P20813 whole entry): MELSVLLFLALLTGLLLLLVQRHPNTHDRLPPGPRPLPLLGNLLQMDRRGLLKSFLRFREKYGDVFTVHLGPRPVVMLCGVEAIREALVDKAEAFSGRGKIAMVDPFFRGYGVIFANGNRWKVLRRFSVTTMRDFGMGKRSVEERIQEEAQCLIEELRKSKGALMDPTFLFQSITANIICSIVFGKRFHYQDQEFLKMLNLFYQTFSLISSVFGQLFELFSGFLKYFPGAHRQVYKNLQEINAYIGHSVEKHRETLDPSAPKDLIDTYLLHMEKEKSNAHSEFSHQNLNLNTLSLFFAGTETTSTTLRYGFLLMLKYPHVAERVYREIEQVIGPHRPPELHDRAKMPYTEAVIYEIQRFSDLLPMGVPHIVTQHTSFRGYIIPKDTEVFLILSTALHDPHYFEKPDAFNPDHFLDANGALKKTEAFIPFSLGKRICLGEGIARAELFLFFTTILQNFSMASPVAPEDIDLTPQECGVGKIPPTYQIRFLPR

D(3) dopamine receptor = D(3) dopamine receptor (Homo sapiens, UniProt P35462); test: Binding affinity to dopamine D3 receptor (unknown origin)
CYP2C9 = CYP2C9 (Homo sapiens, UniProt P11712); test: Inhibition of human CYP2C9 using diclofenac as substrate at 10 uM; type: ADME; details: probe diclofenac
CYP3A4 = CYP3A4 (Homo sapiens, UniProt P08684); test: Inhibition of human CYP3A4 using midazolam as substrate at 10 uM; type: ADME; details: probe midazolam
How it was run: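 Human liver microsomes with test compound at 10 µM; percent inhibition determined using bupropion (2B6), dextromethorphan (2D6) or midazolam (3A/3A4) as probe substrates.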

[10] = biological target: 5-hydroxytryptamine receptor 6 (Homo sapiens, UniProt P50406); test: Binding affinity to 5HT6 receptor (unknown origin)
hERG (KCNH2) [11] = biological target: T1, hERG (KCNH2); test: Inhibition of human ERG channel expressed in CHO cells at 3.3 uM by patch clamp method; type: cell-based; details: CHO cells expressing human ERG channel
How it was run: (§3)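 hERG current recorded in CHO cells by automated patch clamp; percent inhibition at 0.37, 1.1, 3.3, 10 and 30 µM.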

[12] = biological target: Voltage-gated inwardly rectifying potassium channel KCNH2 (Homo sapiens, UniProt Q12809); test: Inhibition of human ERG channel expressed in CHO cells by patch clamp method; type: cell-based; details: human, cho
hERG (KCNH2) [13] = biological target: T1, hERG (KCNH2); test: Inhibition of human ERG channel expressed in CHO cells at 30 uM by patch clamp method; type: cell-based; details: CHO cells expressing human ERG channel; how it was run: as §3
[14] = biological target: T5, 5-hydroxytryptamine receptor 2A (Homo sapiens, UniProt P28223); test: Agonist activity at human 5-HT2A receptor expressed in HEK293 cells assessed as calcium flux by FLIPR assay; type: functional, cell-based
CYP2C19 = CYP2C19 (Homo sapiens, UniProt P33261); test: Inhibition of human CYP2C19 using omeprazole as substrate at 10 uM; type: ADME; details: probe omeprazole
hERG (KCNH2) [15] = biological target: T1, hERG (KCNH2); test: as §1; type: cell-based; details: CHO cells expressing human ERG channel; remark: listed apart in the source
CYP2D6 = CYP2D6 (Homo sapiens, UniProt P10635); test: Inhibition of human CYP2D6 using dextromethorphan as substrate at 10 uM; type: ADME; details: probe dextromethorphan
[16] = biological target: T5, 5-hydroxytryptamine receptor 2A; test: Agonist activity at human 5-HT2A receptor expressed in HEK293 cells assessed as calcium flux by FLIPR assay relative to 5-HT; type: functional, cell-based; how it was run: as §2
hERG (KCNH2) [17] = biological target: T1, hERG (KCNH2); test: Inhibition of human ERG channel expressed in CHO cells at 10 uM by patch clamp method; type: cell-based; details: CHO cells expressing human ERG channel; how it was run: as §3
[18] = biological target: Alpha-2C adrenergic receptor (Homo sapiens, UniProt P18825); test: Binding affinity to adrenergic alpha-2C receptor (unknown origin)
Alpha-2C adrenergic receptor, sequence (P18825 whole entry): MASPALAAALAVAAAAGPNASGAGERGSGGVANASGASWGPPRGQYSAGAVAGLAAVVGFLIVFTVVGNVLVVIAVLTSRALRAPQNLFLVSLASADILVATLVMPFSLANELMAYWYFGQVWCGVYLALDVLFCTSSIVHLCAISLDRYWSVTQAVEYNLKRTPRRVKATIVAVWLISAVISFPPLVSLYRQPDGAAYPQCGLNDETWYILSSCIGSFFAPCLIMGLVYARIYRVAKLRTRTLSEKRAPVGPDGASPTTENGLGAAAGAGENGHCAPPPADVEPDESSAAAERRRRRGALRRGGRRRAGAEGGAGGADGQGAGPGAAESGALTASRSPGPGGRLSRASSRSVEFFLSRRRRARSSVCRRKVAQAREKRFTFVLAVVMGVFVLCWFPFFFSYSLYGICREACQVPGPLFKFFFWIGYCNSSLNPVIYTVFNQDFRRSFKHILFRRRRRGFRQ

T1 sequence (Q12809 whole entry): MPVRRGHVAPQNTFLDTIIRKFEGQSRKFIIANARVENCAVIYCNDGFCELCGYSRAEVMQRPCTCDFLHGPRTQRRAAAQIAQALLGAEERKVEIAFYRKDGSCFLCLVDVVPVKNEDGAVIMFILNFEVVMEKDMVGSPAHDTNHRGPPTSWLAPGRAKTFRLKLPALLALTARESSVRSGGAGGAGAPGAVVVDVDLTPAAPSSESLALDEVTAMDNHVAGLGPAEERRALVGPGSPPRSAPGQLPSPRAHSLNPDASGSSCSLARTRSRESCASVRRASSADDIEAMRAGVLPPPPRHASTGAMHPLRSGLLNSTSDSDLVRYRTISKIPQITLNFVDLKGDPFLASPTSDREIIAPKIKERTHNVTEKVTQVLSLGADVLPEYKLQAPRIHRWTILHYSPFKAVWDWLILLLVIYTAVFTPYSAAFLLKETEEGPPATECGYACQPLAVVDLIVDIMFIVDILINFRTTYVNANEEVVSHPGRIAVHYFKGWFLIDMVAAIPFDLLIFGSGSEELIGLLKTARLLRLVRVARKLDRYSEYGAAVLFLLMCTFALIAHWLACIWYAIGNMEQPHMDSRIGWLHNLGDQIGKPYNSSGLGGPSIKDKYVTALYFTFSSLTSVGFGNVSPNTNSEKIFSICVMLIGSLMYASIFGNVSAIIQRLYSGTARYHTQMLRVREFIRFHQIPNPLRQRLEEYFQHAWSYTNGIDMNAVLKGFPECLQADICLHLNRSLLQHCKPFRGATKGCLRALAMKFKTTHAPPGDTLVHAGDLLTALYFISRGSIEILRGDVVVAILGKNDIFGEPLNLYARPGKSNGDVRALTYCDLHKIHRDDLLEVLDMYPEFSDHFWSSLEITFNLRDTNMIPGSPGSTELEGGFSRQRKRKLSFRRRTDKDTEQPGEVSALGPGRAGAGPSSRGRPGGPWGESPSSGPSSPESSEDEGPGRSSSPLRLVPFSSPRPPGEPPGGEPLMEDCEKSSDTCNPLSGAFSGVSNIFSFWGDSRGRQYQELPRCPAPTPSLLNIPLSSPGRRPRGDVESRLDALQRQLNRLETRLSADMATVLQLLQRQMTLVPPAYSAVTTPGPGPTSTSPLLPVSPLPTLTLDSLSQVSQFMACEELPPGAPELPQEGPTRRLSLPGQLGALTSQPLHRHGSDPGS
T5 sequence (P28223 whole entry): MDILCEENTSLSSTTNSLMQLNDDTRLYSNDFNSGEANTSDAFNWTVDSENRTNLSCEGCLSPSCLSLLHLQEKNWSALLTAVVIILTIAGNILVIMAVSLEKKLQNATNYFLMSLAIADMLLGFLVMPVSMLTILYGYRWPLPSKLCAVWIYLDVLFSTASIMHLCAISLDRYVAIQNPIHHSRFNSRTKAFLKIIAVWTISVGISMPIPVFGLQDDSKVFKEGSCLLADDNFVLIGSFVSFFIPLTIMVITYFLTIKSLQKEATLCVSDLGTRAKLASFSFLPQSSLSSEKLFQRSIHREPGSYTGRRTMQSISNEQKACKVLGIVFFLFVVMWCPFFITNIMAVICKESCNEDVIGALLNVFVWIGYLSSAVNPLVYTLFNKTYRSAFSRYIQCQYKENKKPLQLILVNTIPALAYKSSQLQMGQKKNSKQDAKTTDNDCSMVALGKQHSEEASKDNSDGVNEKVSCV
D(3) dopamine receptor, sequence (P35462 whole entry): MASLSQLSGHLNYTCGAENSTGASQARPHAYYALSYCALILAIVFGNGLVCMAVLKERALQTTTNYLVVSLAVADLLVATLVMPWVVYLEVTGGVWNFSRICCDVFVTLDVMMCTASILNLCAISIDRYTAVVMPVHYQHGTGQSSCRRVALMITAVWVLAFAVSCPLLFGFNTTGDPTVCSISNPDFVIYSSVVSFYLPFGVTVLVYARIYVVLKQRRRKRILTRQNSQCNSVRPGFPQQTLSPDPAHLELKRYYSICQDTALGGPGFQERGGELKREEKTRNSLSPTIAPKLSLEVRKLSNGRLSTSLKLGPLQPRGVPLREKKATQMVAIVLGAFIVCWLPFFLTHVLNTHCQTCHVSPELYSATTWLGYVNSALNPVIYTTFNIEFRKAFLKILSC
5-hydroxytryptamine receptor 7, sequence (P34969 whole entry): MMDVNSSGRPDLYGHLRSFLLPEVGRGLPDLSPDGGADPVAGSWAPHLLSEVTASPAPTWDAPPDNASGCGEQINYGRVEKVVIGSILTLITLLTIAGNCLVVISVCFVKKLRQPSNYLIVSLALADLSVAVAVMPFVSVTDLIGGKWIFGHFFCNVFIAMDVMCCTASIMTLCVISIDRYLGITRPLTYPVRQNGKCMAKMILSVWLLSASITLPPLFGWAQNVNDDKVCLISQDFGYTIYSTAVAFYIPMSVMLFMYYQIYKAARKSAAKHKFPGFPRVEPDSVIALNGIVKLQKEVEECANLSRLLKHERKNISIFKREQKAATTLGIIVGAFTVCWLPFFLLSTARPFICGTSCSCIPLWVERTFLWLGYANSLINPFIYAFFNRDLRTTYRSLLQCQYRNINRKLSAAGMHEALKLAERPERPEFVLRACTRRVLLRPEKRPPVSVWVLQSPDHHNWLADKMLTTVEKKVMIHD
Voltage-gated inwardly rectifying potassium channel KCNH2, sequence (Q12809 whole entry): as the sequence (Q12809 whole entry) above
5-hydroxytryptamine receptor 2B, sequence (P41595 whole entry): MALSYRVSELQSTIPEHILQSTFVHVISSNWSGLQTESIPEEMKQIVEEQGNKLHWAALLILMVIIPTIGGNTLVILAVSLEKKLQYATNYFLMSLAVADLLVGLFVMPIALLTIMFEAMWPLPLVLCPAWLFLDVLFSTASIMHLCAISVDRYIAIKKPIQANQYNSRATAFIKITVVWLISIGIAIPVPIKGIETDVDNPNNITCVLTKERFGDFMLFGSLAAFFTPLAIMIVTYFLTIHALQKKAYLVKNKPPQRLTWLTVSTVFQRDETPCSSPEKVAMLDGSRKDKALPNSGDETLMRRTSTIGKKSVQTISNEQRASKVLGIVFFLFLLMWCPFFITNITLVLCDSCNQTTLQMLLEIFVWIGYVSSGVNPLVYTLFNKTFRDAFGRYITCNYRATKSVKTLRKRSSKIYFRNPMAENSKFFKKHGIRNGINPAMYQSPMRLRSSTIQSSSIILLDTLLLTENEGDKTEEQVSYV
5-hydroxytryptamine receptor 1A, sequence (P08908 whole entry): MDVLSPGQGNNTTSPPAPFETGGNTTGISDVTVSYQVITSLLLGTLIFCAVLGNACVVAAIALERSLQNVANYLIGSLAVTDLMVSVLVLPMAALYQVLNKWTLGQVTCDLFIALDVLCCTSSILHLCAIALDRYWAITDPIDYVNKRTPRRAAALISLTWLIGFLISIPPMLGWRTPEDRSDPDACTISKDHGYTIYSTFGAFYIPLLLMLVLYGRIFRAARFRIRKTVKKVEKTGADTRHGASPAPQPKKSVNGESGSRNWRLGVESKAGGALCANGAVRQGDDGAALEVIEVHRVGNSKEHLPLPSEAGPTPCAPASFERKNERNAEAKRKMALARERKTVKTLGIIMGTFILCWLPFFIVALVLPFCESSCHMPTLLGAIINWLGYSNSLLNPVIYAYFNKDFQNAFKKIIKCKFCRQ

NC[C@H]1C[C@@H]1c1cc(O)ccc1OCC1CC1
bioavailability [1]: 3.2%

C=CCOc1ccc(F)cc1[C@H]1C[C@@H]1CN.Cl
Ki [2]: < 1000 nM
inhibition at […] (hERG (KCNH2) [3]): 8.7%
Ki [4]: < 1000 nM
Activity (Mus musculus): Dose-dependent effect
Ratio EC50 (Homo sapiens): 89
Ki [5]: < 1000 nM
Activity [6]: inactive
Ki [7]: < 1000 nM
EC50 [8]: 4.2 nM
Emax [9]: 87%
inhibition at 10 µM (CYP2B6): 80%
Ki (D(3) dopamine receptor): < 1000 nM
inhibition at 10 µM (CYP2C9): 35%
inhibition at 10 µM (CYP3A4): 15%
Ki [10]: < 1000 nM
inhibition at 3.3 µM (hERG (KCNH2) [11]): 18%
inhibition (INH) [12]: Dose-dependent effect
inhibition at 30 µM (hERG (KCNH2) [13]): 45%
EC50 [14]: 374 nM
inhibition at 10 µM (CYP2C19): 22%
inhibition at […] (hERG (KCNH2) [15]): 6.4%
inhibition at 10 µM (CYP2D6): 43%
Emax [16]: 56%
inhibition at 10 µM (hERG (KCNH2) [17]): 29%
Ki [18]: < 1000 nM

Reference: ChEMBL document CHEMBL3414471 (J Med Chem, 2015)
